Series [1] concerns the target T1, Gonadotropin-releasing hormone receptor (Homo sapiens, UniProt P30968).
T1 sequence (P30968 whole entry): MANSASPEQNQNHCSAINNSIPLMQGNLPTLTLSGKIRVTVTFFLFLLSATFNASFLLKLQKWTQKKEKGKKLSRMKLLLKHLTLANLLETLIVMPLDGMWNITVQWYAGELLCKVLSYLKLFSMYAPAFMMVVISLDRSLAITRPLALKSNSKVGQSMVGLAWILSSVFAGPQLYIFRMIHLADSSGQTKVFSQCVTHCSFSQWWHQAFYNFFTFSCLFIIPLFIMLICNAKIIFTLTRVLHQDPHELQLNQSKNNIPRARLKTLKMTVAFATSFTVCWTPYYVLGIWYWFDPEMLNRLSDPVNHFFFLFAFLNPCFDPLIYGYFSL
Description: Antagonist activity at human GnRHR expressed in HEK293 cells assessed as inhibition of GnRH-induced luciferase response by reporter gene assay. It counts as functional, cell-based. In a few lines:
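HEK293 cells stably expressing cloned human GnRHR and an LH alpha-subunit-promoter luciferase reporter, plated overnight. Compound in 1% DMSO was added 10 min before GnRH (1 nM final), then ≥5 h at 37 °C, 5% CO2, then luminescence. 11 half-log concentrations in duplicate. IC50 from four-parameter logistic fit, reported as geometric mean of ≥2 experiments.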
On the technique in general: Reporter assays use an easily measured gene product as a stand-in for the process of interest.

Series [2] in a line: Solubility in 5% mannitol. It is filed as physicochemical.
The nature of series [3]: Ratio of IC50 for rat GnRHR to IC50 for human GnRHR in HEK293 cells. It is filed as functional.
In another series the test system is Rattus norvegicus. Kind of series: Inhibition of plasma testosterone levels in Sprague-Dawley rat at 19.6 uM, sc by enzyme-linked immunosorbent assay. It is filed as functional. Put shortly:
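Intact adult male Sprague-Dawley rats (275–310 g, 3 per group) received subcutaneous mini-pumps for seven days. Solutions were in 1:3 DMSO/water: 19.6 μM (~0.66 nM/day/kg), or 9.8 μM (~0.33 nM/day/kg). Sham-operated controls. Plasma was sampled on days 3–7 and testosterone measured by ELISA. Values are means of days 4–7.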

The target in series [4] is T2, Gonadotropin-releasing hormone receptor (Rattus norvegicus, UniProt P30969).
T2 sequence (P30969 whole entry): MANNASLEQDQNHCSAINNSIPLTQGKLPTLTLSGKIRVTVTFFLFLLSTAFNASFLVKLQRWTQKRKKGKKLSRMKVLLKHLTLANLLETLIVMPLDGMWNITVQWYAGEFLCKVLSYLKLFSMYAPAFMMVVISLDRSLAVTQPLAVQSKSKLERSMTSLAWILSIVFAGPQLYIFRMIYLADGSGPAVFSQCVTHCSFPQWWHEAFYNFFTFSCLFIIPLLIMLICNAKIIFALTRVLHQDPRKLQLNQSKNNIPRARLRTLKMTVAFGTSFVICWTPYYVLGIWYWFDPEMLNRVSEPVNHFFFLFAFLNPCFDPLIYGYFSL
Description: Antagonist activity at rat GnRHR expressed in HEK293 cells assessed as inhibition of GnRH-induced luciferase response by reporter gene assay. It is filed as functional, cell-based. Put shortly:
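Rat GnRHR stably expressed in HEK293 cells, transiently transfected with an NFAT-responsive luciferase reporter, plated after 16 h and assayed next day. Compound in 1% DMSO was given 10 min before 1 nM GnRH (final), ≥5 h at 37 °C, then luminescence. Duplicates at 11 half-log concentrations. IC50 by four-parameter logistic fit, geometric mean of ≥2 experiments.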

Series [5] addresses T3, Gonadotropin-releasing hormone receptor (Homo sapiens) (UniProt P30968).
T3 sequence (whole entry): T1 sequence (P30968 whole entry)
Kind of series: Antagonist activity at human GnRHR expressed in COS7 cells assessed as inhibition of GnRH-stimulated inositol phosphate production after 2 hrs. It counts as functional, cell-based. The note with it: COS-7, filed as antagonist. Put shortly:
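COS-7 cells transiently transfected with WT hGnRH-R cDNA, labelled 18 h at 37 °C with 4 μCi/mL [3H]myo-inositol in inositol-free DMEM. Cells were washed in medium with 5 mM LiCl, then co-incubated 2 h at 37 °C with 10−8 M GnRH plus analogue at 10−8 to 10−5 M. IP was measured by Dowex anion-exchange and scintillation counting. Triplicate, repeated three or more times.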

A word on the IC50: it is the concentration at which inhibition is half-maximal. In general, solubility refers to how much of the substance goes into solution per volume.

Values after ≈ are worked out from the molar mass of the structure shown.

For `CC(=O)Nc1ccc(C[C@H](NC(=O)[C@H](CO)NC(=O)[C@@H](Cc2cccnc2)NC(=O)[C@@H](Cc2ccc(Cl)cc2)NC(=O)[C@@H](Cc2ccc3ccccc3c2)NC(C)=O)C(=O)N[C@H](Cc2ccc(NC(C)=O)cc2)C(=O)N[C@@H](C(=O)N[C@@H](CCCCNC(C)C)C(=O)N2CCC[C@H]2C(=O)N[C@H](C)C(N)=O)[S+]([O-])C(C)C)cc1` (some centres undefined), the concentration for half-maximal inhibition (IC50) in series [1] is reported as 3 nM (antagonist). In series [2], this compound showed a solubility of 50 mg/mL (≈ 31.9 mM).

As to `CC(=O)Nc1ccc(C[C@H](NC(=O)[C@H](CO)NC(=O)[C@@H](CCC(N)=O)NC(=O)[C@@H](Cc2ccc(Cl)cc2)NC(=O)[C@@H](Cc2ccc3ccccc3c2)NC(C)=O)C(=O)N[C@H](Cc2ccc(NC(C)=O)cc2)C(=O)N[C@@H](C(=O)N[C@@H](CCCCNC(C)C)C(=O)N2CCC[C@H]2C(=O)N[C@H](C)C(N)=O)[S+]([O-])C(C)C)cc1` (some centres undefined), the 50% inhibitory concentration (IC50) in series [1] is on record as 85 nM (antagonist). Moreover, in series [2], the solubility was 50 mg/mL (≈ 32.3 mM).

Regarding `CC(=O)Nc1ccc(C[C@H](NC(=O)[C@H](CO)NC(=O)[C@@H](Cc2cccnc2)NC(=O)[C@@H](Cc2ccc(Cl)cc2)NC(=O)[C@@H](Cc2ccc3ccccc3c2)NC(C)=O)C(=O)N[C@H](Cc2ccc(NC(C)=O)cc2)C(=O)N[C@@H](CC(C)C)C(=O)N[C@@H](CCCCNC(C)C)C(=O)N2CCC[C@H]2C(=O)N[C@@H](C(N)=O)[S+](C)[O-])cc1` (some centres undefined), the IC50 in series [1] is reported as 0.83 nM (antagonist). The compound further registered a solubility in series [2] of 50 mg/mL (≈ 31.6 mM).

As to `CC(=O)Nc1ccc(C[C@H](NC(=O)[C@H](CO)NC(=O)[C@@H](Cc2cccnc2)NC(=O)[C@@H](Cc2ccc(Cl)cc2)NC(=O)[C@@H](Cc2ccc3ccccc3c2)NC(C)=O)C(=O)N[C@H](Cc2ccc(NC(C)=O)cc2)C(=O)N[C@H](C(=O)N[C@@H](CCCCNC(C)C)C(=O)N2CCC[C@H]2C(=O)N[C@H](C)C(N)=O)[S+]([O-])C(C)C)cc1` (some centres undefined), the “Ratio IC50” value in series [3] is recorded as 2.67. In the series with Rattus norvegicus, this compound yielded a Plasma testosterone level of 3.22 ng/mL. For the same compound, the half-maximal inhibitory concentration (IC50) is recorded as 1.2 nM (antagonist) in series [1] and 3.2 nM (antagonist) in series [4]. In series [2], this compound registered a solubility of 50 mg/mL (≈ 31.9 mM).

As to `CS[C@@H](NC(=O)[C@@H]1CCCN1C(=O)[C@H](CCCCNC(C)C)NC(=O)[C@H](CC(C)C)NC(=O)[C@@H](Cc1ccc(NC(C)=O)cc1)NC(=O)[C@H](Cc1ccc(NC(C)=O)cc1)NC(=O)[C@H](CO)NC(=O)[C@@H](Cc1cccnc1)NC(=O)[C@@H](Cc1ccc(Cl)cc1)NC(=O)[C@@H](Cc1ccc2ccccc2c1)NC(C)=O)C(N)=O`, the “Ratio IC50” value in series [3] is 2.83. In addition, the Activity entry in series [5] is “Antagonist”. Moreover, the Plasma testosterone level in the series on Rattus norvegicus worked out at 1.97 ng/mL. In addition, the IC50 was 0.6 nM (antagonist) in series [1] and 1.7 nM (antagonist) in series [4]. The solubility in series [2] was determined as 50 mg/mL (≈ 31.9 mM).

For the compound `CC(=O)Nc1ccc(C[C@H](NC(=O)[C@H](CO)NC(=O)[C@@H](Cc2cccnc2)NC(=O)[C@@H](Cc2ccc(Cl)cc2)NC(=O)[C@@H](Cc2ccc3ccccc3c2)NC(C)=O)C(=O)N[C@H](Cc2ccc(NC(C)=O)cc2)C(=O)N[C@@H](CC(C)C)C(=O)N[C@@H](CCCCNC(C)C)C(=O)N2CCC[C@H]2C(=O)N[C@H](C(N)=O)[S+](C)[O-])cc1` (some centres undefined), in series [1], the IC50 is reported as 0.87 nM (antagonist). For the same compound, the concentration in solution in series [2] (solubility) was 50 mg/mL (≈ 31.6 mM).

Take `CC(=O)Nc1ccc(C[C@H](NC(=O)[C@@H](NC(=O)[C@@H](Cc2cccnc2)NC(=O)[C@@H](Cc2ccc(Cl)cc2)NC(=O)[C@@H](Cc2ccc3ccccc3c2)NC(C)=O)[S+](C)[O-])C(=O)N[C@H](Cc2ccc(NC(C)=O)cc2)C(=O)N[C@@H](CC(C)C)C(=O)N[C@@H](CCCCNC(C)C)C(=O)N2CCC[C@H]2C(=O)N[C@H](C)C(N)=O)cc1` (some centres undefined): in series [1], the IC50 is on record as 4.6 nM (antagonist). Further, the concentration in solution in series [2] (solubility) came to 50 mg/mL (≈ 31.9 mM).

For `CC(=O)Nc1ccc(C[C@H](NC(=O)[C@H](CO)NC(=O)[C@@H](Cc2cccnc2)NC(=O)[C@@H](Cc2ccc(Cl)cc2)NC(=O)[C@@H](Cc2ccc3ccccc3c2)NC(C)=O)C(=O)N[C@H](Cc2ccc(NC(C)=O)cc2)C(=O)N[C@H](SC(C)C)C(=O)N[C@@H](CCCCNC(C)C)C(=O)N2CCC[C@H]2C(=O)N[C@H](C)C(N)=O)cc1`, the Activity result in series [5] is “Antagonist”. Also, the IC50 in series [1] is recorded as 0.81 nM (antagonist). The same compound registered a solubility in series [2] of 50 mg/mL (≈ 32.2 mM).

As for `CC(=O)Nc1ccc(C[C@H](NC(=O)[C@H](CO)NC(=O)[C@@H](CCC(N)=O)NC(=O)[C@@H](Cc2ccc(Cl)cc2)NC(=O)[C@@H](Cc2ccc3ccccc3c2)NC(C)=O)C(=O)N[C@H](Cc2ccc(NC(C)=O)cc2)C(=O)N[C@H](C(=O)N[C@@H](CCCCNC(C)C)C(=O)N2CCC[C@H]2C(=O)N[C@H](C)C(N)=O)[S+]([O-])C(C)C)cc1` (some centres undefined), the IC50 in series [1] is 13 nM (antagonist). Also, the concentration in solution in series [2] (solubility) came to 50 mg/mL (≈ 32.3 mM).

In the case of `CC(=O)Nc1ccc(C[C@H](NC(=O)[C@H](CO)NC(=O)[C@@H](CCC(N)=O)NC(=O)[C@@H](Cc2ccc(Cl)cc2)NC(=O)[C@@H](Cc2ccc3ccccc3c2)NC(C)=O)C(=O)N[C@H](Cc2ccc(NC(C)=O)cc2)C(=O)N[C@@H](C(=O)N[C@@H](CCCCNC(C)C)C(=O)N2CCC[C@H]2C(=O)N[C@H](C)C(N)=O)S(=O)(=O)C(C)C)cc1`, the IC50 in series [1] was 2000 nM (antagonist). In series [2], this compound came in with a solubility of 50 mg/mL (≈ 32 mM).

Regarding `CS[C@@H](NC(=O)[C@@H](Cc1cccnc1)NC(=O)[C@@H](Cc1ccc(Cl)cc1)NC(=O)[C@@H](Cc1ccc2ccccc2c1)NC(C)=O)C(=O)N[C@@H](Cc1ccc(NC(C)=O)cc1)C(=O)N[C@H](Cc1ccc(NC(C)=O)cc1)C(=O)N[C@@H](CC(C)C)C(=O)N[C@@H](CCCCNC(C)C)C(=O)N1CCC[C@H]1C(=O)N[C@H](C)C(N)=O`, in series [5], the Activity result was “Antagonist”. Besides, the IC50 in series [1] is reported as 25 nM (antagonist). In series [2], this compound had a solubility of 50 mg/mL (≈ 32.3 mM).

Take `CC(=O)Nc1ccc(C[C@H](NC(=O)[C@H](CO)NC(=O)[C@@H](CCC(N)=O)NC(=O)[C@@H](Cc2ccc(Cl)cc2)NC(=O)[C@@H](Cc2ccc3ccccc3c2)NC(C)=O)C(=O)N[C@H](Cc2ccc(NC(C)=O)cc2)C(=O)N[C@@H](SC(C)C)C(=O)N[C@@H](CCCCNC(C)C)C(=O)N2CCC[C@H]2C(=O)N[C@H](C)C(N)=O)cc1`: the IC50 in series [1] was 6.2 nM (antagonist). Further, the solubility in series [2] stood at 50 mg/mL (≈ 32.7 mM).

Take `CC(=O)Nc1ccc(C[C@H](NC(=O)[C@H](CO)NC(=O)[C@@H](CCC(N)=O)NC(=O)[C@@H](Cc2ccc(Cl)cc2)NC(=O)[C@@H](Cc2ccc3ccccc3c2)NC(C)=O)C(=O)N[C@H](Cc2ccc(NC(C)=O)cc2)C(=O)N[C@H](SC(C)C)C(=O)N[C@@H](CCCCNC(C)C)C(=O)N2CCC[C@H]2C(=O)N[C@H](C)C(N)=O)cc1`: in series [1], the half-inhibitory concentration (IC50) is given as 39 nM (antagonist). Further, in series [2], the solubility is 50 mg/mL (≈ 32.7 mM).

For the compound `CC(=O)Nc1ccc(C[C@H](NC(=O)[C@H](NC(=O)[C@@H](Cc2cccnc2)NC(=O)[C@@H](Cc2ccc(Cl)cc2)NC(=O)[C@@H](Cc2ccc3ccccc3c2)NC(C)=O)[S+](C)[O-])C(=O)N[C@H](Cc2ccc(NC(C)=O)cc2)C(=O)N[C@@H](CC(C)C)C(=O)N[C@@H](CCCCNC(C)C)C(=O)N2CCC[C@H]2C(=O)N[C@H](C)C(N)=O)cc1` (some centres undefined), the 50% inhibitory concentration (IC50) in series [1] is recorded as 6.9 nM (antagonist). This compound also had a solubility in series [2] of 50 mg/mL (≈ 31.9 mM).

As for `CC(=O)Nc1ccc(C[C@H](NC(=O)[C@H](CO)NC(=O)[C@@H](CCC(N)=O)NC(=O)[C@@H](Cc2ccc(Cl)cc2)NC(=O)[C@@H](Cc2ccc3ccccc3c2)NC(C)=O)C(=O)N[C@H](Cc2ccc(NC(C)=O)cc2)C(=O)N[C@H](C(=O)N[C@@H](CCCCNC(C)C)C(=O)N2CCC[C@H]2C(=O)N[C@H](C)C(N)=O)S(=O)(=O)C(C)C)cc1`, the IC50 in series [1] is 3810 nM (antagonist). For the same compound, the concentration in solution in series [2] (solubility) was 50 mg/mL (≈ 32 mM).

Values taken from ChEMBL document CHEMBL1147132, “Structure-activity relationship studies of gonadotropin-releasing hormone antagonists containing S-aryl/alkyl norcysteines and their oxidized derivatives” (J Med Chem, 2007).
